Measured values: ChEMBL document CHEMBL4513216, “Probing the Open Global Health Chemical Diversity Library for Multistage-Active Starting Points for Next-Generation Antimalarials” (ACS Infect Dis, 2020)

assay: Toxicity liver stage against HepG2, at 10uM; format: cell-based; parameters: test concentration 10 uM, cell line HepG2-A16-CD81EGFP; settings: human, HepG2-A16-CD81EGFP cells; read-out: INHIBITION
Summary of the method: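 Uninfected HepG2-A16-CD81EGFP cells, 3 × 10^3 per well, 1536-well, plated on prespotted compound at 10 μM final, parasite-free screening media added to match infected plates; puromycin 10 μM positive, DMSO 0.5% negative; run in parallel with 48 h PbLuc assay at 37 °C, 5% CO2; viability by CellTiter-Glo luminescence, normalized to controls.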

| SMILES | cytotoxicity at 10 µM [%] |
| --- | --- |
| CC[C@H]1CN2CC[C@H]1C[C@@H]2CNCc1ccc(N(C)C)cc1 | -5.66 |
| CN(C)C(=O)CN1CCC2(CC1)CC(=O)c1c(ccc3ccccc13)O2 | 3.28 |
| O=S1(=O)c2cccnc2OC(Cc2ccccc2)CN1CC1CC1 (stereo unspecified) | -2.46 |
| CN1C(=O)C2(CC(=O)Nc3c2cnn3C(C)(C)C)c2ccccc21 (stereo unspecified) | -4.5 |
| Cn1ncc2c1NC(=O)CSC2c1ccc2c(c1)OCO2 (stereo unspecified) | 0.435 |
| CCSc1nc(N)c(NC(=O)c2ccc(C)cc2)c(=O)[nH]1 | -57.3 |
| O=c1c(S(=O)(=O)N2CCCC2)cccn1Cc1ccc(F)cc1Cl | 12 |
| COc1ccc(C(=O)NCC(C)(O)CCc2ccccc2)cc1 (stereo unspecified) | -7.39 |
| O=C(c1cc(Br)ccc1-n1cnnn1)N1CCCCC1 | -1.25 |
| O=c1[nH]c2c(c(=O)n1C1CCCCC1)CCC2Nc1ccccn1 (stereo unspecified) | -8.02 |
| CC1CCN(c2nc3ncc4c(c3c(=O)[nH]2)CC(C)(C)CC4=O)CC1 | 3.49 |
| COc1ccc(OC)c(C(C)Nc2ncnc3c2NC(=O)CN3)c1 (stereo unspecified) | 10.6 |
| CCC(=O)Nc1nnc(CCCOc2ccccc2)s1 | -0.834 |
| CC1(C(N)=O)CN(S(=O)(=O)c2cccc(F)c2)CCO1 (stereo unspecified) | 6.73 |
| COCC(=O)N1C[C@@H](c2cc(O)nc(C)n2)[C@H](c2ccccc2F)C1 | 5.62 |
| Cc1noc(C)c1-c1ccnc(C2CCN(C3CCOCC3)CC2)c1 | -28.7 |
| C[C@]1(O)CN(Cc2ncccc2F)CC[C@@H]1Oc1ccccc1 | -21 |
| CN1CCCCC1c1ncc2c(n1)CCN(Cc1ccc(F)cc1)C2 (stereo unspecified) | -17.6 |
| O=C(NCCO)Nc1cnc2cc(Cl)ccc2c1O | -30.2 |
| Fc1cccc(Cl)c1CN1CCC(c2n[nH]c3ncccc23)CC1 | -13.7 |
| CC(C)Cc1cc(C(=O)N2CCC(N3CCCC3)CC2)cc(O)n1 | 4.64 |

| SMILES | cytotoxicity at 10 µM [%] |
| --- | --- |
| Cc1[nH]ncc1CCCNC(=O)N1CCC(CC(N)=O)CC1 | 5.45 |
| COCCN(Cc1ccc(C)o1)C(=O)Nc1nnc(C(F)F)s1 | 1.24 |
| CCN1CCN2CCCN(S(=O)(=O)c3cccc(F)c3)C2C1=O (stereo unspecified) | 5.18 |
| NC(=O)CN1CCN(S(=O)(=O)N2CCCC2c2ccco2)CC1 (stereo unspecified) | -3.48 |
| CCCc1cc(N(CCOC)CC(F)F)n2ncnc2n1 | 4.81 |
| CCc1oc(C(=O)OC)cc1Cn1cccc(C(F)(F)F)c1=O | -2.13 |
| CN(CCCNC(=O)C1CCc2cn[nH]c2C1)c1ccccc1 (stereo unspecified) | -5.19 |
| CN(Cc1ccncc1)C(=O)Nc1cnn(CC(N)=O)c1 | -3.07 |
| CCOc1ccc(NS(=O)(=O)c2cc(C)c(C(=O)O)s2)cc1F | -3.24 |
| Cc1ccc(CNCc2c(C(C)C)nn(C)c2N2CCOCC2)s1 | -3.03 |
| CCOc1cncc(N2CCCC2c2nnc3n2CCCCC3)n1 (stereo unspecified) | -5.93 |
| CC(=O)NCCC(=O)NCC1(c2c(F)cccc2F)CCCC1 | -2.75 |
| CC(C)(C)CC(=O)Nc1ccc(S(C)(=O)=O)nc1 | -3.05 |
| CC1CCCCN1S(=O)(=O)NCc1cccnc1OC1CCCC1 (stereo unspecified) | -89.8 |
| CNC(=O)CCN1CCCC1c1ccccc1Br (stereo unspecified) | 15.3 |
| Cc1cc(C(=O)N2CCC(N3CCNC3=O)CC2)nn1C(C)(C)C | 5.56 |
| CCc1ccc(C(=O)O)cc1S(=O)(=O)N(C)c1cccc(C#N)c1 | -2.08 |
| CC(C)N(C)C(=O)c1ccc(Cl)c(NC(=O)COCC2CC2)c1 | 6.14 |
| Cc1ccccc1-n1cnc(Cl)c1C(=O)O | -4.11 |
| CCCN(CC(F)(F)F)C(=O)c1cc(F)cc2[nH]cnc12 | 3.19 |
| CC(CN(C)C(=O)c1cn(C)nc1-c1ccc(F)cc1F)C(=O)O (stereo unspecified) | 0.184 |

| SMILES | cytotoxicity at 10 µM [%] |
| --- | --- |
| Cc1nncn1CCNC(=O)C(C)(C)c1cccc(Cl)c1 | 8.55 |
| N#Cc1cccc(CS(=O)(=O)NCCC(O)c2ccccc2)c1 (stereo unspecified) | 0.692 |
| Cc1ccc(S(=O)(=O)NCC2COCc3c(C)nnn3C2)cc1F (stereo unspecified) | -4.55 |
| CS(=O)(=O)N1CCC2(CC1)c1ccccc1[C@@H](N1CCSCC1)[C@@H]2O | -9.71 |
| CC(C)C1CN(S(C)(=O)=O)CCCN1Cc1ccc(F)cc1 (stereo unspecified) | 1.81 |
| CCCn1cc(S(=O)(=O)N[C@H]2CN(C(C)=O)C[C@@H]2C2CC2)cn1 | -1.48 |
| Cc1nn(C)c(C)c1-c1ccnc(N2CCCN(CC(C)C)CC2)n1 | 5.78 |
| Cc1ccnc(N2CCN(C[C@]3(O)CCCN4CCCC[C@@H]43)CC2)c1 | 3.78 |
| Cc1cnc(C(=O)NCC2CCOc3ccccc3C2)cn1 (stereo unspecified) | 5.06 |
| Cc1ocnc1C(=O)N(Cc1cccnc1)C[C@@H]1CCC(=O)N1 | 8.83 |
| Cc1ccsc1C(=O)N1C[C@@H](C(=O)O)[C@H](C(C)C)C1 | 9.42 |
| CN1CCN(Cc2ccc(-c3ccc(C(N)=O)cc3)nc2)CC1 | 5.58 |
| CCO[C@H]1CN(C)C[C@@H]1NC(=O)c1cc(C)nc2c(C)cccc12 | 3.28 |
| Cc1cc(C)n(C2CCN(C(=O)c3cn4ccsc4n3)C2)n1 (stereo unspecified) | 6.59 |
| Cc1ccc(C(=O)N2CCC(=O)N(CC3CC3)C(C(C)C)C2)c(=O)[nH]1 (stereo unspecified) | -15 |
| OC1CCN(C2CCN(c3ccc(Cn4ccnc4)cn3)CC2)CC1 | -2.05 |
| Cc1cnccc1NCCNC(=O)C1CCCN(Cc2ccco2)C1 (stereo unspecified) | -7.67 |
| CCCc1nc(C(=O)NCCCn2nnc3ccccc32)cs1 | -14 |
| CC(CNc1nccc(C(C)C)n1)Oc1cccnc1 (stereo unspecified) | 4.34 |
| COc1ncccc1-c1ncccc1NC(=O)C(C)C | 3.78 |
| NC(=O)c1cncc(Oc2cccc(CN3CCCC3)c2Cl)n1 | -3.47 |

| SMILES | cytotoxicity at 10 µM [%] |
| --- | --- |
| Cc1cccnc1CN1CCN(C(=O)CCn2ccc(=O)[nH]c2=O)CC1 | 1.99 |
| C[C@@H]1CN(C(=O)C2(Cn3cccn3)CC2)CC[C@@]1(O)C1CC1 | -2.6 |
| CCc1ncc(C(=O)N2CC(Oc3ccccc3Cl)C2)cn1 | 45.7 |
| CCc1ccc2occ(CC(=O)N3CCC4(CCCN(C)C4=O)C3)c2c1 (stereo unspecified) | -14.5 |
| Cc1cccc(CN2CCCC(O)(CNCc3ncccc3C)C2=O)c1 (stereo unspecified) | -7.4 |
| CN1CCC2(CC1)CN(C(=O)c1onc3ccccc13)CCCN2C | 8.31 |
| CCc1nccn1-c1cncc(C2CCCN2Cc2cccnc2)n1 (stereo unspecified) | 5.82 |
| CC(C)(C)n1cc(C(=O)N2CCN(Cc3ccncc3)CC2)cn1 | -12.8 |
| CCc1ncc2c(n1)CN(CC(=O)Nc1nnc(C)s1)CC2 | 2.94 |
| Cc1noc(C)c1C(=O)NCc1ccc(N2CCOC(C)C2)nc1 (stereo unspecified) | -3.46 |
| Cc1cc(CN(C)C(=O)c2ccnc(N(C)C)c2)no1 | 5.46 |
| Cc1nc(C)n(CC2CCCN2Cc2nc3ccccc3n2C)n1 (stereo unspecified) | -2.21 |
| Cc1cnn(CC2CN(CC(=O)NCc3ccccn3)CCO2)c1 (stereo unspecified) | -5.8 |
| COc1cccc2c(C)c(C(=O)N3CCNCC3C(N)=O)[nH]c12 (stereo unspecified) | 1.67 |
| c1cn(-c2cnc(C3CCCNC3)cn2)cn1 (stereo unspecified) | -25.2 |
| Cc1cc2c(=O)n3c(nc2s1)CCN(Cc1cnn(C)c1C)CC3 | 3.06 |
| Cc1cc(C(=O)N2CCO[C@H]3[C@H](OCCN(C)C)CC[C@@H]32)c(C)[nH]1 | 7.07 |
| NCC1CCC(C(NC(=O)c2ccccn2)c2ccccn2)CC1 (stereo unspecified) | 2 |
